Results reported in publication PMC10842363 (Clinical cancer research : an official journal of the …, 2023).
Read-outs that look alike come from different tables or passages of the source.

Key:
[1] = test system: HER2+ tumors, DCCs and metastases; assay: Sequential Abemaciclib then HC4 treatment in MMTV-HER2 mice; type: in vivo, mouse; conditions: for GADD34 expression in primary tumors / Ki67 staining in primary tumors: 50 mpk daily, 4 weeks
[2] = test system: MCF10A-HER2 cells; conditions: MCF10A-HER2 cells treated with HC4
[3] = test system: HER2-driven early lesions in the mammary gland
[4] = test system: EMT6 cells; assay: EMT6 syngeneic spontaneous lung metastasis model; type: in vivo, Balb/c mice; conditions: 10 mg/kg
[5] = test system: D-HEp3 cells; assay: Chick chorioallantoic membrane; type: in vivo, human; conditions: 20 μM, 6-day treatment, CAM
[6] = test system: MCF10A-HER2 cells
[7] = test system: HER2
[8] = biological target: T1, PERK (Homo sapiens, UniProt Q9NZJ5); conditions: MCF10A cells overexpressing HER2
[9] = 28-day oral dosing study in mice; type: in vivo; conditions: oral dosing for 28 days, exposures similar to 50 mpk IP; data not shown
[10] = In vivo pharmacokinetic study, single dose; conditions: IP administration, CD1 female mice
[11] = Mammary gland morphology in non-tumor bearing healthy mice; type: in vivo; conditions: 2 weeks
[12] = test system: T-HEp3 cells; assay: T-HEp3 HNSCC PDX i.v. injection, solitary lung DCCs in Balb/c nu/nu mice; type: in vivo, human; conditions: 50 mg/kg for 10 days, started 24 h after i.v. injection
[13] = test system: HER2; conditions: HC4-treated vs control animals
[14] = test system: SKBR3 cells; assay: 3D acini culture in Matrigel, SKBR3; type: cell-based; conditions: SKBR3, 2 μM, 10-day treatment
[15] = biological target: T1, PERK; conditions: HEK293 cells stimulated with Tunicamycin
[16] = biological target: PERK (Mus musculus, UniProt Q9Z2B5); conditions: 50 mpk IP daily, 2 weeks
[17] = test system: kinases; assay: KINOMEscan kinase selectivity assay; type: binding
Procedure, shortened: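 Competition binding: kinases were T7 phage-tagged (grown in BL21-derived E. coli) or HEK-293-expressed with DNA tags. Incubated with biotinylated-ligand streptavidin beads and test compound (40x DMSO stocks) in SeaBlock/PBS/Tween/DTT buffer, 1 h RT. Eluted with 0.5 μM non-biotinylated ligand (30 min); kinase quantified by qPCR. Selectivity score S = hits/assays at a %Ctrl threshold, mutants excluded.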

[18] = test system: GADD34; conditions: MCF10A breast pre-malignant cells
[19] = test system: Fv2E-ΔNPERK fusion construct-expressing cell line; conditions: PERK dimerization induced with AP20187
[20] = Repeated dosing tolerability; type: in vivo; conditions: repeated dosing from 30 to 100 mg/kg
[21] = test system: GADD34; conditions: E0771 luminal B breast cancer cells
[22] = test system: HER2; remark: listed apart in the source
[23] = test system: HER2+ DCCs and metastases
[24] = test system: MMTV-HER2 tumors; assay: Primary tumor growth in MMTV-HER2 females; type: in vivo, mouse
[25] = test system: ZR-75-1 cells; assay: 3D acini culture in Matrigel, ZR-75-1; type: cell-based; conditions: ZR-75-1, 2 μM, 10-day treatment
[26] = Safety readouts in treated mice; type: in vivo
[27] = test system: MMTV-HER2 cells; assay: Established metastases after tail vein injection of MMTV-HER2 cells; type: in vivo, mouse; conditions: 50 mg/kg for 2 weeks, started 3 weeks after tail vein injection
[28] = MCF10A-HER2, 2 μM, +/- EGF 100 ng/ml
[29] = MCF10A-HER2, in presence of Thapsigargin 4 nM

PERK (Mus musculus, UniProt Q9Z2B5), sequence (Q9Z2B5 29-1114): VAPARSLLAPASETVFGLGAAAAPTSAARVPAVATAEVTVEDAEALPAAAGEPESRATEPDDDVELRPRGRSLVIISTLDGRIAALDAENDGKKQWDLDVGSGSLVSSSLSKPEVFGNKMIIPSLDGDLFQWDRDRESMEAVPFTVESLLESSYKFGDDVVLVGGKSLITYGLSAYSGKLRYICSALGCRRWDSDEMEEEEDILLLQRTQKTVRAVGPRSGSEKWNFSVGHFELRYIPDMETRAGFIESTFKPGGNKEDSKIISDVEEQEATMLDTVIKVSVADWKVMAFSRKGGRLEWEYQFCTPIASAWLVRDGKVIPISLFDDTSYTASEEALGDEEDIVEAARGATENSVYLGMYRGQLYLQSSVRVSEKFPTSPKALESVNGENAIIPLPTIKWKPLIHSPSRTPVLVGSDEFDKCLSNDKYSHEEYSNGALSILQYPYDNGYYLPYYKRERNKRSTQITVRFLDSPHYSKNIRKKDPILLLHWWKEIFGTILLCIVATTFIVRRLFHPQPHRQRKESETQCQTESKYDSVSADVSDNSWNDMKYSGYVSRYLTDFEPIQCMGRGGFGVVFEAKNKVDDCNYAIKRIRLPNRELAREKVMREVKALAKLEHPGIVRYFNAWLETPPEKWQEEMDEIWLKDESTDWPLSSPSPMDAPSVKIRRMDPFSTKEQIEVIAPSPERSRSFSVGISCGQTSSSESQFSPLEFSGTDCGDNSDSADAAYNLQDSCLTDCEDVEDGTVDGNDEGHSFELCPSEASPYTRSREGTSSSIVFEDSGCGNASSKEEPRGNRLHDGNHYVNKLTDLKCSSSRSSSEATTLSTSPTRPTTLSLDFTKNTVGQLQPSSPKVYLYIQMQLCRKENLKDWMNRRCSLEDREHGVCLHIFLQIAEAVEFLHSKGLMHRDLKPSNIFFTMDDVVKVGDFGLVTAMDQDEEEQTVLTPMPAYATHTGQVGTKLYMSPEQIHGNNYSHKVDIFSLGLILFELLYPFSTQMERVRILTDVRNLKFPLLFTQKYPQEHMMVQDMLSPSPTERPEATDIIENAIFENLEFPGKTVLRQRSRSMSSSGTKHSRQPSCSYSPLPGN
T1 sequence (Q9NZJ5 30-1116): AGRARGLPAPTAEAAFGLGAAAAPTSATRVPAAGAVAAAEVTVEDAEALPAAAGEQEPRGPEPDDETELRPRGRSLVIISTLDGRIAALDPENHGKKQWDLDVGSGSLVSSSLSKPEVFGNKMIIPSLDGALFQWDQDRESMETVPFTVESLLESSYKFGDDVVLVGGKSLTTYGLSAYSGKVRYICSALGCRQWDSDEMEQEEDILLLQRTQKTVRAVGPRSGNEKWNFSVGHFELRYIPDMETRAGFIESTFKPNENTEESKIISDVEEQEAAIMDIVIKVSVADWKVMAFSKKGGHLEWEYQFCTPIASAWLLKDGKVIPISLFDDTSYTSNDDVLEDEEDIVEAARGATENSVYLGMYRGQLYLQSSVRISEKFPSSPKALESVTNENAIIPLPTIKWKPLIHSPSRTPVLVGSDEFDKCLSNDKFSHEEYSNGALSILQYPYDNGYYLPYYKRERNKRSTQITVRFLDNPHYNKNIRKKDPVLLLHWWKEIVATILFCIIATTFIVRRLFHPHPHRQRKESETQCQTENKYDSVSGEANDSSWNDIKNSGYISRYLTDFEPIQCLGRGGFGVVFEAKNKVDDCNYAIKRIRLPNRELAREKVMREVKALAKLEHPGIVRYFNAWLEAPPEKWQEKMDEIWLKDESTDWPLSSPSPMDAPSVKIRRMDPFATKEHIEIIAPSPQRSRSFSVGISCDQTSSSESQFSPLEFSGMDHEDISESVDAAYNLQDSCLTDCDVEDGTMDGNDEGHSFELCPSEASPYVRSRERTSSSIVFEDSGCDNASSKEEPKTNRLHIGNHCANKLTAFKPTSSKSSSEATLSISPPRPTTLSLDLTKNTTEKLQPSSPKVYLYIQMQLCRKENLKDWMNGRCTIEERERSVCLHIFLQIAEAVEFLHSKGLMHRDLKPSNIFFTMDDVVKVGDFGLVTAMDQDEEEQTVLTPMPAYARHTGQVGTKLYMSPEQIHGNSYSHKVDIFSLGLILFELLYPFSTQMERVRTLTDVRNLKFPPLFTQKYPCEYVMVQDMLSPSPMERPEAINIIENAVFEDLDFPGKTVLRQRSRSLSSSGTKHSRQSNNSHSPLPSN

For CCN1CCN(Cc2ccc(Nc3ncc(F)c(-c4cc(F)c5nc(C)n(C(C)C)c5c4)n3)nc2)CC1 [Abema, Abemaciclib], the “GADD34 expression in primary tumors” value [1] was “increases”, the “Ki67 staining in primary tumors” value [1] was “reduces” and the “Ki67+ solitary DCCs” value ([1]; lung sections) was “almost absent”.
With Cc1cc(NC(=O)[C@H](O)c2cc(F)cc(F)c2)ccc1-c1cnc(N)c(C(=O)NC(C)C)c1 [HC4] the “sensitivity to low dose thapsigargin treatment” value [2] was “sensitive”, the “mammary glandular architecture (ductal branching)” value ([3]; 24-week-old MMTV-HER2 females, 50 mpk, 2 weeks) was “less dense branching” and the “cytokeratin 8/18 expression in the luminal layer” value ([3]; 50 mpk, 2 weeks) was “increased expression”. For the same molecule, the “number of occluded hyperplasias and DCIS-like lesions relative to vehicle” value ([3]; 50 mpk, 2 weeks) was “less than half”, the “hollow lumen mammary gland ducts, share of structures” value ([3]; around 20 % in control females) was “more than 60%” and the primary tumor growth ([4]; 17 days, not shown) was “without affecting”. For the same molecule, the “metastatic incidence and multiplicity of lesions per lung/animal” value ([4]; started 9 days after implanting, 17 days of treatment) was “strongly inhibited”, the “dormant D-HEp3 cells in vivo” value [5] was “eradication” and the “increase in cleaved caspase-3 positive D-HEp3 cells in the nodules” value [5] was 5 fold. The “levels of proliferation (phospho-histone H3)” value ([6]; 3D acini cultures, 2 μM, cell line not given) was “did not detect a significant change”, the “levels of apoptosis (cleaved caspase-3)” value ([6]; MCF10A-HER2, 2 μM, 10-day treatment) was “significantly increased” and the “P-AKT, P-S6 and P-ERK1/2 levels” value [7, 28] was “downregulation”. For the same molecule, the “basal and EGF-induced levels of P-EGFR and P-HER2” value [7, 28] was “decreased”, the “levels of P-HER2 and P-AKT” value [7, 29] was “decrease” and the “molecular weight of phosphorylated HER2 protein” value [7, 29] was “lower molecular weight”. The “total HER2 levels or heterodimerization with EGFR” value ([7]; surface biotinylation and co-immunoprecipitation, data not shown) was “No obvious effect”, the “P-PERK (P-T980) levels” value [8] was “effectively decreased” and the “effects on the pancreas or clinical chemistry (insulin and glucose levels)” value [9] was “no deleterious effects”. For the same molecule, the bioavailability [10] was “demonstrated bioavailability”, the “normal branching and morphology of the mammary gland ductal tree” value [11] was “did not affect” and the “reduction in the number of solitary HEp3 DCCs in the lung” value [12] was ~ 3 fold. For the same molecule, the “P-HER2 levels in tumors (area and intensity score)” value [13] was “significantly lower”, the “levels of apoptosis (cleaved caspase-3)” value [14] was “significantly increased” and the “GADD34 expression in primary tumors” value [1] was “completely erased”. The “Ki67 staining in primary tumors” value [1] was “does not dramatically affect”, the “P-PERK (P-T980) levels” value [15] was “effectively decreased” and the “P-PERK inhibition in pancreatic tissue, especially pancreatic islets” value ([16]; IHC) was “only partial inhibition”. For the same molecule, the “P-PERK and P-eIF2α levels by IHC” value ([16]; mammary gland ducts and pancreatic tissue) was “significant decrease”, the “decrease in P-PERK levels by western blot” value ([16]; tumor lysates) was “around 50%” and the “specificity for EIF2AK3 (PERK) over EIF2AK1 (HRI), EIF2AK2 (PKR), EIF2AK4 (GCN2) or HER2” value ([17]; Supplementary Table S3) was “high specificity”. The “KINOMEscan kinase profiling selectivity” value ([17]; compared to other PERK inhibitors, specifically GSK2656157, even at 10 μM) was “exceedingly high selectivity”, the “thapsigargin induced GADD34 expression” value [18] was “completely eliminated” and the “rescue of pro-apoptotic function of strong PERK activation” value [19] was “fully rescued”. For the same molecule, the body weight [20] was “no significant changes”, the tolerability [20] was “well tolerated” and the “thapsigargin induced GADD34 expression” value [21] was “completely eliminated”. For the same molecule, the “endocytosed phospho- and total HER2” value ([22]; MCF10A-HER2, reversible surface biotinylation) was “clearly increased”, the “abundance of P-HER2 and total HER2 in the cell surface” value ([22]; MCF10A-HER2, not shown) was “did not significantly alter” and the area of macro-metastases ([23]; 50 mpk IP daily, two weeks) was “not accompanied by a significant effect”. The “number and incidence of lung macro-metastases (>100 cells)” value ([23]; 50 mpk IP daily, two weeks) was “reduced”, the “number of DCCs in bone marrow” value ([23]; 50 mpk IP daily, two weeks) was “significantly decreased” and the “number of P-Rb positive solitary DCCs in lung” value ([23]; 50 mpk IP daily, two weeks) was “not affecting”. For the same molecule, the “number of lung micro-metastases (2-100 cells)” value ([23]; 50 mpk IP daily, two weeks) was “significant decrease”, the “number of non-proliferating (P-Rb negative) single DCCs in lung” value ([23]; 50 mpk IP daily, two weeks) was “significantly reduced” and the “HER2+ circulating tumor cells in blood” value ([23]; vehicle vs HC4-treated animals) was “no significant differences”. For the same molecule, the tumors showing regression ([24]; 2-week window treatment) was “Four”, the “DNA fragmentation (TUNEL staining) in tumor sections” value ([24]; 50 mpk daily, two weeks) was “significant increase” and the “median final tumor volume” value ([24]; 50 mpk daily, two weeks) was “significant decrease”. For the same molecule, the tumor growth ([24]; overt tumors, 50 mpk daily, two weeks) was “reduced growth rate”, the “levels of proliferation (phospho-histone H3 IHC) in tumors” value ([24]; vehicle- vs HC4-treated tumors) was “not different” and the “levels of apoptosis (cleaved caspase-3)” value [25] was “significantly increased”. For the same molecule, the “bone marrow cell homeostasis and peripheral blood white cells (total cell counts)” value ([26]; MMTV-HER2 females, 50 mpk IP daily, two weeks) was “did not have a significant effect”, the “glucose levels, bone marrow or peripheral blood cell counts, drinking and feeding behavior” value ([26]; non-tumor or cancer bearing mice, doses used) was “did not significantly affect” and the “frequency of already established micro-metastases” value [27] was “not affecting”. The “macro-metastatic lesion incidence and total metastatic burden” value [27] was “strongly reduce”.
